{"source": "ChEMBL document CHEMBL2203225", "about": "“Dehydrozingerone, a structural analogue of curcumin, induces cell-cycle arrest at the G2/M phase and accumulates intracellular ROS in HT-29 human colon cancer cells” (J Nat Prod, 2012)", "key": {"HT-29 [1]": {"system": "HT-29", "experiment": "Cytotoxicity against human HT-29 cells assessed as dead cells at GI70 concentration after 72 hrs by WST-8 assay", "format": "functional", "method_in_brief": "(§1)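 HT-29 colon cancer cells grown in DMEM with 10% FBS, 2 mM glutamine, penicillin and streptomycin at 37 °C, 5% CO2. Cells exposed to compound or vehicle (0.1% DMSO) for 72 h. Live and dead cells were counted by ViaCount staining on a Guava EasyCyte Plus flow cytometer, and percent dead cells was calculated. Mean ± SD, n = 3.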"}, "HT-29 [2]": {"system": "HT-29", "experiment": "Cytotoxicity against human HT-29 cells assessed as dead cells at > 31.3 uM after 72 hrs by […]", "format": "functional", "method_in_brief": "as §1"}, "HT-29 [3]": {"system": "HT-29", "experiment": "Upregulation of p21 gene expression in human HT-29 cells assessed as decrease in phosphorylated CDK1 at Thr161 at 500 uM after 24 hrs by Western blotting", "format": "functional, cell-based", "method_in_brief": "(§2)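 HT-29 cells treated 24 h or given 0.1% DMSO, then lysed in 50 mM Tris-HCl with 1% SDS and protease inhibitors. Blots were blocked in 5% skim milk/TBST for 1 h at RT and probed with primary antibody for 1 h at RT. Detection by ECL, with β-actin as loading control.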"}, "HT-29 [4]": {"system": "HT-29", "experiment": "Upregulation of CDK1 gene expression in human HT-29 cells at 125 to 500 uM after 24 hrs by Western blotting", "format": "functional, cell-based", "method_in_brief": "as §2"}, "HT-29 [5]": {"system": "HT-29", "experiment": "Cell cycle arrest in human HT-29 cells assessed as ROS-stimulated accumulation at G2/M phase after 24 hrs by propidium iodide based FACS flow cytometry in presence of PEG-penetreated catalase", "format": "functional", "method_in_brief": "(§3)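 HT-29 cells grown in DMEM with 10% FBS and 2 mM glutamine at 37 °C, 5% CO₂, treated 24 h, then permeabilized with 0.1% Triton X-100. Stained with 100 μg/mL propidium iodide and analysed for G1, S and G2/M fractions by FACSCalibur flow cytometry. Data are means ± SD, n = 3, versus 0.1% DMSO control.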"}, "HT-29 [6]": {"system": "HT-29", "experiment": "Cytotoxicity against human HT-29 cells assessed as dead cells at 500 uM after 72 hrs by […]", "format": "functional", "method_in_brief": "as §1"}, "HCT-15 [7]": {"system": "HCT-15", "experiment": "Cytotoxicity against human HCT15 cells assessed as growth inhibition after 72 hrs by WST-8 assay", "format": "functional, cell-based"}, "HT-29 [8]": {"system": "HT-29", "experiment": "Cell cycle arrest in human HT-29 cells assessed as accumulation at G2/M phase at 250 uM after 24 hrs by propidium iodide based FACS flow cytometry", "format": "functional", "method_in_brief": "(§4)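 HT-29 cells exposed 24 h to 125, 250 or 500 μM, with 0.1% DMSO as vehicle control. Permeabilized with 0.1% Triton X-100, stained with 100 μg/mL PI and analysed by FACSCalibur for G1/S/G2/M percentages. Means ± SD, n = 3; significance tested against DMSO control.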"}, "HCT-116 [9]": {"system": "HCT-116", "experiment": "Cell cycle arrest in human HCT116 cells assessed as ROS-stimulated accumulation at G2/M phase after 24 hrs by propidium iodide based FACS flow cytometry in presence of L-ascorbic acid", "format": "functional"}, "HT-29 [10]": {"system": "HT-29", "experiment": "Cell cycle arrest in human HT-29 cells assessed as ROS-stimulated accumulation at G2/M phase after 24 hrs by propidium iodide based FACS flow cytometry in presence of L-ascorbic acid", "format": "functional", "method_in_brief": "as §3"}, "HT-29 [11]": {"system": "HT-29", "experiment": "Cell cycle arrest in human HT-29 cells assessed as accumulation at G2/M phase at > 250 uM after 24 hrs by propidium iodide based FACS flow cytometry relative to control", "format": "functional", "method_in_brief": "as §4"}, "HCT-15 [12]": {"system": "HCT-15", "experiment": "Cell cycle arrest in human HCT15 cells assessed as ROS-stimulated accumulation at G2/M phase after 24 hrs by propidium iodide based FACS flow cytometry in presence of alpha-tocopherol", "format": "functional"}, "WI-38 [13]": {"system": "WI-38", "experiment": "Cell cycle arrest in human WI38 cells assessed as ROS-stimulated accumulation at G2/M phase at 250 uM after 24 hrs by propidium iodide based FACS flow cytometry in presence of N-acetyl-L-cysteine", "conditions": "wi-38, 24 h"}, "HT-29 [14]": {"system": "HT-29", "experiment": "Cell cycle arrest in human HT-29 cells assessed as ROS-stimulated increase in p21 at 250 to 500 uM after 24 hrs by Western blotting in presence of N-acetyl-L-cysteine", "format": "functional, cell-based"}, "HT-29 [15]": {"system": "HT-29", "experiment": "Cell cycle arrest in human HT-29 cells assessed as ROS-stimulated accumulation at G2/M phase after 24 hrs by propidium iodide based FACS flow cytometry in presence of alpha-tocopherol", "format": "functional", "method_in_brief": "as §3"}, "HT-29 [16]": {"system": "HT-29", "experiment": "Cell cycle arrest in human HT-29 cells assessed as ROS-stimulated accumulation at G2/M phase at 62.5 to 250 uM after 24 hrs by propidium iodide based FACS flow cytometry"}, "HT-29 [17]": {"system": "HT-29", "experiment": "Induction of ROS generation in human HT-29 cells at > 250 uM after 24 hrs by FACS flow cytometry", "format": "functional, cell-based"}, "HT-29 [18]": {"system": "HT-29", "experiment": "Upregulation of p21 gene expression in human HT-29 cells at > 250 uM after 24 hrs by Western blotting", "format": "functional, cell-based", "method_in_brief": "as §2"}, "HT-29 [19]": {"system": "HT-29", "experiment": "Upregulation of Cyclin B gene expression in human HT-29 cells at 125 to 500 uM after 24 hrs by Western blotting", "format": "functional, cell-based", "method_in_brief": "as §2"}, "HCT-116 [20]": {"system": "HCT-116", "experiment": "Cell cycle arrest in human HCT116 cells assessed as ROS-stimulated accumulation at G2/M phase after 24 hrs by propidium iodide based FACS flow cytometry in presence of N-acetyl-L-cysteine", "format": "functional"}, "HCT-116 [21]": {"system": "HCT-116", "experiment": "Cytotoxicity against human HCT116 cells assessed as growth inhibition after 72 hrs by WST-8 assay", "format": "functional, cell-based"}, "HT-29 [22]": {"system": "HT-29", "experiment": "Cell cycle arrest in human HT-29 cells assessed as ROS-stimulated accumulation at G2/M phase after 24 hrs by propidium iodide based FACS flow cytometry in presence of MnTBAP", "format": "functional", "method_in_brief": "as §3"}, "HT-29 [23]": {"system": "HT-29", "experiment": "Cell cycle arrest in human HT-29 cells assessed as ROS-stimulated accumulation at G2/M phase at 125 to 500 uM after 24 hrs by propidium iodide based FACS flow cytometry in presence of N-acetyl-L-cysteine", "format": "functional", "method_in_brief": "as §3"}, "HT-29 [24]": {"system": "HT-29", "experiment": "Cell cycle arrest in human HT-29 cells transfected with p21 siRNA assessed as accumulation at G2/M phase at 500 uM after 24 hrs by propidium iodide based FACS flow cytometry", "format": "functional", "method_in_brief": "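HT-29 cells transiently transfected for 24 h with 10 nM p21 or negative-control siRNA using Lipofectamine RNAiMAX, alongside 24 h exposure to 500 μM or 0.1% DMSO. Cells were PI-stained and cell-cycle phases quantified by flow cytometry. Means ± SD, n = 3, versus DMSO-treated control.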"}, "HCT-15 [25]": {"system": "HCT-15", "experiment": "Cell cycle arrest in human HCT15 cells assessed as ROS-stimulated accumulation at G2/M phase after 24 hrs by propidium iodide based FACS flow cytometry in presence of N-acetyl-L-cysteine", "format": "functional"}, "HT-29 [26]": {"system": "HT-29", "experiment": "Cell cycle arrest in human HT-29 cells assessed as ROS-stimulated accumulation at G2/M phase after 24 hrs by propidium iodide based FACS flow cytometry in presence of SOD", "format": "functional", "method_in_brief": "as §3"}, "HCT-116 [27]": {"system": "HCT-116", "experiment": "Cell cycle arrest in human HCT116 cells assessed as ROS-stimulated accumulation at G2/M phase after 24 hrs by propidium iodide based FACS flow cytometry in presence of alpha-tocopherol", "format": "functional"}, "HT-29 [28]": {"system": "HT-29", "experiment": "Cytotoxicity against human HT-29 cells assessed as dead cells at 1000 uM after 72 hrs by […]", "format": "functional", "method_in_brief": "as §1"}, "HT-29 [29]": {"system": "HT-29", "experiment": "Cytotoxicity against human HT-29 cells assessed as growth inhibition after 72 hrs by WST-8 assay", "format": "functional", "method_in_brief": "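Viability read by WST-8 (Cell Counting Kit-8) after 72 h incubation of HT-29 cells with compound. Cells cultured in DMEM with 10% FBS at 37 °C, 5% CO₂. Means ± SD, n = 3.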"}, "WI-38 [30]": {"system": "WI-38", "experiment": "Cytotoxicity against human WI38 cells assessed as growth inhibition after 72 hrs by WST-8 assay", "format": "cell-based", "conditions": "wi-38, 72 h"}, "HCT-15 [31]": {"system": "HCT-15", "experiment": "Cell cycle arrest in human HCT15 cells assessed as ROS-stimulated accumulation at G2/M phase after 24 hrs by propidium iodide based FACS flow cytometry in presence of L-ascorbic acid", "format": "functional"}}, "note": "Activity calls are given as the source filed them. No cut-off for these calls is given here.", "data": [{"smiles": "COc1cc(/C=C/C(=O)CC(=O)/C=C/c2ccc(O)c(OC)c2)ccc1O", "note": "[CURCUMIN]", "values": [{"measurement": "Activity", "setting": "HT-29 [1]", "result": 45, "unit": "%"}, {"measurement": "Activity", "setting": "HT-29 [2]", "result": 84, "unit": "%"}]}, {"smiles": "COc1cc(/C=C/C(C)=O)ccc1O", "note": "[DEHYDROZINGERONE]", "values": [{"measurement": "Activity", "setting": "HT-29 [3]", "result": "Active"}, {"measurement": "Activity", "setting": "HT-29 [4]", "result": "inactive"}, {"measurement": "Activity", "setting": "HT-29 [5]", "result": "Active"}, {"measurement": "Activity", "setting": "HT-29 [6]", "result": 22, "unit": "%"}, {"measurement": "growth inhibition (GI)", "setting": "HCT-15 [7]", "result": "Active"}, {"measurement": "Activity", "setting": "HT-29 [8]", "result": "Active"}, {"measurement": "Activity", "setting": "HCT-116 [9]", "result": "Active"}, {"measurement": "Activity", "setting": "HT-29 [10]", "result": "Active"}, {"measurement": "fold change (FC)", "setting": "HT-29 [11]", "result": 2}, {"measurement": "Activity", "setting": "HCT-15 [12]", "result": "Active"}, {"measurement": "Activity", "setting": "WI-38 [13]", "result": "Toxic"}, {"measurement": "Activity", "setting": "HT-29 [14]", "result": "inactive"}, {"measurement": "Activity", "setting": "HT-29 [15]", "result": "Active"}, {"measurement": "Activity", "setting": "HT-29 [16]", "result": "Active"}, {"measurement": "Activity", "setting": "HT-29 [17]", "result": "Active"}, {"measurement": "Activity", "setting": "HT-29 [18]", "result": "Active"}, {"measurement": "Activity", "setting": "HT-29 [1]", "result": 11, "unit": "%"}, {"measurement": "Activity", "setting": "HT-29 [19]", "result": "inactive"}, {"measurement": "Activity", "setting": "HCT-116 [20]", "result": "inactive"}, {"measurement": "growth inhibition (GI)", "setting": "HCT-116 [21]", "result": "Active"}, {"measurement": "Activity", "setting": "HT-29 [22]", "result": "Active"}, {"measurement": "Activity", "setting": "HT-29 [23]", "result": "inactive"}, {"measurement": "Activity", "setting": "HT-29 [24]", "result": "inactive"}, {"measurement": "Activity", "setting": "HCT-15 [25]", "result": "inactive"}, {"measurement": "Activity", "setting": "HT-29 [26]", "result": "Active"}, {"measurement": "Activity", "setting": "HCT-116 [27]", "result": "Active"}, {"measurement": "Activity", "setting": "HT-29 [28]", "result": 37, "unit": "%"}, {"measurement": "growth inhibition (GI)", "setting": "HT-29 [29]", "result": "Active"}, {"measurement": "Activity", "setting": "WI-38 [30]", "result": "Toxic"}, {"measurement": "Activity", "setting": "HCT-15 [31]", "result": "Active"}]}, {"smiles": "COc1cccc(/C=C/C(C)=O)c1O", "values": [{"measurement": "Activity", "setting": "HT-29 [16]", "result": "Active"}, {"measurement": "Activity", "setting": "HT-29 [17]", "result": "Active"}, {"measurement": "growth inhibition (GI)", "setting": "HT-29 [29]", "result": "Active"}]}, {"smiles": "COc1ccc(/C=C/C(C)=O)cc1O", "values": [{"measurement": "Activity", "setting": "HT-29 [16]", "result": "Active"}, {"measurement": "Activity", "setting": "HT-29 [17]", "result": "Active"}, {"measurement": "growth inhibition (GI)", "setting": "HT-29 [29]", "result": "Active"}]}]}
